ChEMBL document CHEMBL1137341, “Small-molecule inhibitors of histone acetyltransferase activity: identification and biological properties” (2006)
Blank lines part the entries; values can stand above or below the molecule they belong to. Activity calls are given as the source filed them. The calls are words filed in the database; no cut-off is given here.

Legend:
[1] = target: Histone acetyltransferase GCN5 (Saccharomyces cerevisiae S288c) (UniProt Q03330); experiment: Inhibition of Saccharomyces cerevisiae GCN5 at 0.6 mM
Summary of the method: (§1)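 Yeast strains (wild-type MK839, F221A and E173H GCN5 catalytic mutants, spt20∆) grown at 28 °C with 0.6 mM compound; ten-fold serial dilutions of liquid culture spotted on solid medium. Growth estimated by optical density as arbitrary units.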

[2] = test system: U-937; experiment: Inhibition of HAT in human U937 cells at 50 uM; assay type: functional; parameters: scale not given: the % may be the effect or the level left
Summary of the method: (§2)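 Indirect ELISA for acetylated histone H3 using 10 µg U937 nuclear extract per well as HAT source; 90 min incubation with compound (25, 50 or 500 µM) or DMSO control. Acetylated H3 peptide standard curve; expressed as % inhibition relative to untreated extract (100%).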

[3] = test system: U-937; experiment: Induction of apoptosis in human U937 cells at 1 mM after 24 hrs; assay type: functional
Summary of the method: (§3)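 U937 cells in RPMI with 10% FBS and antibiotics, held at 200 000 cells/mL, treated 24 h at 1 mM (DMSO stock). Cell cycle: 2.5 × 10^5 cells in hypotonic buffer with propidium iodide and RNase A, 30 min dark, flow cytometry; three experiments. Apoptosis: Annexin V/propidium iodide double staining by FACS.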

[4] = test system: U-937; experiment: Inhibition of alpha-tubulin acetylation in human U937 cells at 2.5 mM; assay type: functional, cell-based
Summary of the method: (§4)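 U937 cells pretreated 2 h with 5 µM SAHA, washed, then incubated 4 h with vehicle or compound at 2.5 mM. Western blot for acetylated histone H3 and acetylated α-tubulin (50 µg protein on 10% gels, normalized to total ERKs).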

[5] = test system: Saccharomyces cerevisiae; experiment: Inhibition of GCN5-independent GAL10-CYC1-LacZ reporter gene transcription measured as level of beta-galactosidase activity in Saccharomyces cerevisiae; assay type: functional, organism-based
Summary of the method: (§5)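 Yeast reporter strains: HIS3-LacZ (yPO14) grown 16 h in SD at 28 °C and then 4 h with 25 mM 3-aminotriazole; GAL10-CYC1-LacZ (yPO1569) grown 16 h in SD, washed, then 4 h in galactose SG medium. Compounds at 0.6 mM. β-Gal activity read in glass-bead extracts normalized to Bradford protein; 1 unit = 1 µmol o-nitrophenol/min.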

[6] = test system: U-937; experiment: Cell cycle arrest at G1 phase in human U937 cells at 1 mM after 24 hrs; assay type: functional, cell-based; summary of the method: as §3
[7] = test system: Saccharomyces cerevisiae; experiment: Inhibition of GCN5-independent GAL10-CYC1-LacZ reporter gene transcription measured as level of beta-galactosidase activity in Saccharomyces cerevisiae under galactose induction
[8] = test system: U-937; experiment: Inhibition of HAT in human U937 cells at 500 uM; assay type: functional; parameters: scale not given: the % may be the effect or the level left; summary of the method: as §2
[9] = test system: Saccharomyces cerevisiae; experiment: Inhibition of Saccharomyces cerevisiae growth at 0.6 mM; assay type: functional, organism-based; summary of the method: as §1
[10] = test system: Saccharomyces cerevisiae; experiment: Inhibition of Saccharomyces cerevisiae H3 histone acetylation at 0.6 mM; assay type: functional, organism-based
Summary of the method: (§6)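 Wild-type S. cerevisiae grown 16 h in YPD at 28 °C with 0.6, 1 or 1.5 mM compound; gcn5∆ strain run in parallel. Alkaline protein extraction, 15% SDS-PAGE, Western blot with anti-acetyl-H3 and anti-H3 antibodies, ECL detection.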

[11] = test system: U-937; experiment: Effect on granulocytic differentiation in human U937 cells measured as CD11c expression level at 1 mM after 30 hrs; assay type: functional
Summary of the method: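 U937 cells (RPMI, 10% FBS, 200 000 cells/mL) exposed 30 h to 1 mM. Stained with PE-conjugated CD11c, 30 min at 4 °C in the dark; PE mouse IgG1 as staining control; propidium iodide 0.25 µg/mL added and PI-positive cells excluded. Reported as percent CD11c-positive cells by FACS.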

[12] = target: Histone acetyltransferase GCN5 (Saccharomyces cerevisiae S288c) (UniProt Q03330); experiment: Inhibition of GCN5-dependent HIS3-LacZ reporter gene transcription measured as level of beta-galactosidase activity in Saccharomyces cerevisiae in presence of 3-aminotriazole; assay type: functional
[13] = target: Histone acetyltransferase GCN5 (Saccharomyces cerevisiae S288c) (UniProt Q03330); experiment: Inhibition of GCN5-dependent HIS3-LacZ reporter gene transcription measured as level of beta-galactosidase activity in Saccharomyces cerevisiae; assay type: functional; summary of the method: as §5
[14] = test system: Saccharomyces cerevisiae; experiment: Inhibition of Saccharomyces cerevisiae H3 histone acetylation at 1 mM; assay type: functional, organism-based; summary of the method: as §6
[15] = test system: U-937; experiment: Inhibition of H3 histone acetylation in human U937 cells at 2.5 mM; assay type: functional, cell-based; summary of the method: as §4
[16] = test system: Saccharomyces cerevisiae; experiment: Inhibition of Saccharomyces cerevisiae H3 histone acetylation at 1.5 mM; assay type: functional, organism-based; summary of the method: as §6
[17] = test system: Saccharomyces cerevisiae; experiment: Inhibition of growth of Saccharomyces cerevisiae F221A mutant at 0.6 mM; assay type: functional, organism-based; summary of the method: as §1
[18] = test system: Saccharomyces cerevisiae; experiment: Inhibition of growth of Saccharomyces cerevisiae E173H mutant at 0.6 mM; assay type: functional, organism-based; summary of the method: as §1
[19] = test system: Saccharomyces cerevisiae; experiment: Inhibition of growth of wild type Saccharomyces cerevisiae MK839 mutant at 0.6 mM; assay type: functional, organism-based; summary of the method: as §1
[20] = test system: Saccharomyces cerevisiae; experiment: Inhibition of growth of Saccharomyces cerevisiae spt20delta mutant at 0.6 mM; assay type: functional, organism-based; summary of the method: as §1
[21] = test system: U-937; experiment: Inhibition of H3 histone acetylation in human U937 cells at 100 uM; assay type: functional, cell-based
Summary of the method: (§7)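 SAHA 5 µM pretreatment of U937 cells for 2 h, then wash and 4 h with vehicle or 100 µM compound. Acetyl-H3 and acetyl-α-tubulin detected by Western blot (50 µg total protein for tubulin, total ERKs as loading control).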

[22] = test system: U-937; experiment: Inhibition of alpha-tubulin acetylation in human U937 cells at 100 uM; assay type: functional, cell-based; summary of the method: as §7
[23] = test system: U-937; experiment: Inhibition of HAT in human U937 cells at 25 uM; assay type: functional; parameters: scale not given: the % may be the effect or the level left; summary of the method: as §2

Chain of Histone acetyltransferase GCN5 (Saccharomyces cerevisiae S288c) (Q03330 whole entry): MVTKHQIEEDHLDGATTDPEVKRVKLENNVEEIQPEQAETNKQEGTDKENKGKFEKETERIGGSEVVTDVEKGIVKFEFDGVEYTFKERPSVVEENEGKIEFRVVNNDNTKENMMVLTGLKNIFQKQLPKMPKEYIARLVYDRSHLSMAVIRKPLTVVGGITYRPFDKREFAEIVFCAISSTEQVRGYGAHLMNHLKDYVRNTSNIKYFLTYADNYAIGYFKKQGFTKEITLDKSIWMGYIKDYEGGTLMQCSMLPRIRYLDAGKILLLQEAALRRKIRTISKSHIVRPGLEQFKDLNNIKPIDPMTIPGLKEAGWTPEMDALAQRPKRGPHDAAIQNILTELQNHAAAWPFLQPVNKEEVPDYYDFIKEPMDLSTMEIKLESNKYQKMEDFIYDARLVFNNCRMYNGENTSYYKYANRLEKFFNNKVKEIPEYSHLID

- Activity [5]: inactive
- Activity [7]: inactive
- Activity [12]: Active
- Activity [13]: Active
SMILES: CCOC(=O)c1cc2ccccc2nc1C
- Activity [3]: 27%
- Activity [4]: Active
- Activity [6]: Active
- Activity [8]: 32%
- Activity [9]: Active
- Activity [10]: Active
- Activity [11]: 8.8%
- Activity [14]: Active
- Activity [15]: Active

- Activity [1]: inactive
SMILES: NC(=O)c1cnc2ccccc2c1

- Activity [1]: Active
- Activity [7]: Active
- Activity [12]: Active
- Activity [13]: Active
SMILES: CCOC(=O)c1cnc2ccccc2c1
- Activity [4]: Active
- Activity [8]: 25%
- Activity [9]: Active
- Activity [11]: 14%
- Activity [16]: Active

- Activity [1]: inactive
SMILES: O=C(O)c1cnc2ccccc2c1

The remaining lines, values behind:

SMILES: CCOC(=O)c1ccc2ccccc2c1
- Activity [1]: inactive

SMILES: C=CC/C=C\C/C=C\CCCCCCCc1cccc(O)c1C(=O)O [ANACARDIC ACID]
- Activity [2]: 15%

SMILES: Cc1ccc2ccccc2n1
- Activity [1]: inactive

SMILES: C=C1C(=O)O[C@H](CCC)[C@H]1C(=O)O
- Activity [2]: 44%

SMILES: COc1cc(/C=C/C(=O)CC(=O)/C=C/c2ccc(O)c(OC)c2)ccc1O [CURCUMIN]
- Activity [2]: 17.5%

SMILES: CCOC(=O)c1c(C)nc2ccccc2c1O
- Activity [1]: inactive

SMILES: CCOC(=O)c1cccnc1C
- Activity [5]: inactive
- Activity [1]: inactive
- Activity [17]: inactive
- Activity [7]: inactive
- Activity [18]: inactive
- Activity [12]: inactive
- Activity [19]: inactive
- Activity [13]: inactive
- Activity [20]: inactive

SMILES: CCCCCc1nc2ccccc2c(O)c1C(=O)O
- Activity [21]: Active
- Activity [22]: Active
- Activity [23]: 24%
- Activity [2]: 30%
